The source made the active and inactive calls. The rule behind the calls is not given here.

The subject of data set [1] is J774.A1. The data set is described as follows: Stimulation of TNFalpha production in mouse J774.A1 cells at 50 uM after 24 hrs by ELISA relative to untreated control. In kind it is functional. In short, it runs like this:
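Murine J774.A1 macrophages grown in DMEM with 10% heat-inactivated FBS and 10 mM HEPES at 37°C under 5% CO2, detached by scraping. Plated at 2×10^5 cells/well in medium with 3% FBS and exposed 24 hr to compound, DMSO vehicle or LPS. Supernatant TNF-α measured by murine ELISA against a standard curve. Reported as fold-increase over DMSO control.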

The subject of data set [2] is J774.A1. Put plainly: Cytotoxicity against mouse J774.A1 cells assessed as effect on cell viability at <=50 uM after 24 hrs. The conditions noted are these: j774.a1, 24 h. In kind it is cell-based.

For `Cc1ccc(C(=O)N/N=C/c2ccc(-c3cccc(Cl)c3Cl)o2)cn1`, in the data set with J774.A1 [1], the outcome was inactive. Moreover, in the data set on J774.A1 [2], the Activity entry is listed as “Non-toxic”.
`Cc1ccc(-c2ccc(/C=N/NC(=O)c3cncc(Br)c3)o2)cc1Cl`: the “fold change (FC)” value in the data set on J774.A1 [1] worked out at 10. Also, the Activity result in the data set with J774.A1 [2] is recorded as “Non-toxic”.
With `Cc1ccc(C(=O)N/N=C/c2ccc(-c3ccc(C)c(Cl)c3)o2)cn1`, in the data set with J774.A1 [1], the “fold change (FC)” value stood at 21. Also, the Activity entry in the data set with J774.A1 [2] is “Non-toxic”.
Turning to `O=C(N/N=C/c1ccc(-c2ccc(Cl)cc2Cl)o1)c1cncc(Br)c1`, the result in the data set with J774.A1 [1] was inactive. In addition, the Activity result in the data set on J774.A1 [2] is recorded as “Non-toxic”.
As for `O=C(N/N=C/c1ccc(-c2ccc(Cl)cc2)o1)c1ccncc1`, the outcome in the data set on J774.A1 [1] was inactive. In the data set on J774.A1 [2], the Activity entry is “Non-toxic”.
As for `Cc1ccc(C(=O)N/N=C/c2ccc(-c3ccc(Cl)cc3Cl)o2)cn1`, the outcome in the data set on J774.A1 [1] was inactive. Also, the Activity result in the data set on J774.A1 [2] is “Non-toxic”.
As for `Cc1ccc(C(=O)N/N=C/c2ccc(-c3cccc(Cl)c3)o2)cn1`, the outcome in the data set with J774.A1 [1] was inactive. Besides, the Activity entry in the data set with J774.A1 [2] is “Non-toxic”.
For `O=C(N/N=C/c1ccc(-c2ccc(Cl)c(Cl)c2)o1)c1ccncc1`, the result with J774.A1 [1] was inactive. Besides, the Activity entry with J774.A1 [2] was “Non-toxic”.
In the same order, the values of `O=C(N/N=C/c1ccc(-c2ccccc2Cl)o1)c1cccnc1` are “inactive” and “Non-toxic”.
As to `CCc1ccc(C(=O)N/N=C/c2ccc(-c3ccc(C)c(Cl)c3)o2)nc1`, the outcome in the data set on J774.A1 [1] was inactive. In addition, in the data set with J774.A1 [2], the Activity entry is “Non-toxic”.
For the compound `Cc1ccc(-c2ccc(/C=N/NC(=O)c3cccnc3)o2)cc1Cl`, the “fold change (FC)” value in the data set on J774.A1 [1] was found to be 60. The Activity result in the data set with J774.A1 [2] is recorded as “Non-toxic”.
Turning to `O=C(N/N=C/c1ccc(-c2cccc(Cl)c2Cl)o1)c1cccnc1`, in the data set with J774.A1 [1], the result was inactive. The Activity entry with J774.A1 [2] is on record as “Non-toxic”.
As to `O=C(N/N=C/c1ccc(-c2ccc(Cl)cc2)o1)c1cccnc1`, in the data set on J774.A1 [1], the “fold change (FC)” value is listed as 15. The Activity entry in the data set with J774.A1 [2] was “Non-toxic”.
As for `Cc1ccc(C(=O)N/N=C/c2ccc(-c3ccc(Cl)c(Cl)c3)o2)cn1`, in the data set with J774.A1 [1], the outcome was inactive. In addition, in the data set on J774.A1 [2], the Activity result was “Non-toxic”.
On to `Cc1ccc(C(=O)N/N=C/c2ccc(-c3cc(Cl)ccc3Cl)o2)cn1`, for which the result in the data set with J774.A1 [1] was inactive. Besides, the Activity result in the data set with J774.A1 [2] is “Non-toxic”.
As for `O=C(N/N=C/c1ccc(-c2cccc(Br)c2)o1)c1ccccn1`, the result in the data set on J774.A1 [1] was inactive. Further, in the data set on J774.A1 [2], the Activity entry is “Non-toxic”.
Turning to `Cc1ccc(C(=O)N/N=C/c2ccc(-c3cccc(Br)c3)o2)cn1`, the outcome in the data set with J774.A1 [1] was inactive. In the data set with J774.A1 [2], the Activity result is recorded as “Non-toxic”.
For `O=C(N/N=C/c1ccc(-c2cccc(Cl)c2)o1)c1cccnc1`, the “fold change (FC)” value in the data set on J774.A1 [1] is reported as 17. The Activity entry with J774.A1 [2] is “Non-toxic”.
Regarding `O=C(N/N=C/c1ccc(-c2cc(Cl)c(Cl)cc2Cl)o1)c1cccnc1`, in the data set on J774.A1 [1], the outcome was inactive. Further, the Activity result in the data set with J774.A1 [2] is reported as “Non-toxic”.
Consider `O=C(N/N=C/c1ccc(-c2ccc(Br)cc2)o1)c1cccnc1`, for which, in the data set on J774.A1 [1], the outcome was inactive. In addition, the Activity entry in the data set with J774.A1 [2] is reported as “Non-toxic”.
Take `O=C(N/N=C/c1ccc(-c2ccc(Cl)cc2)o1)c1cncc(Br)c1`: the “fold change (FC)” value in the data set on J774.A1 [1] came to 25. Besides, the Activity entry with J774.A1 [2] is listed as “Non-toxic”.
As to `Cc1ccc(-c2ccc(/C=N/NC(=O)c3ccncc3)o2)cc1Cl`, the “fold change (FC)” value with J774.A1 [1] turned out to be 50. Further, the Activity result with J774.A1 [2] was “Non-toxic”.

Values taken from ChEMBL document CHEMBL1142458, “Computational structure-activity relationship analysis of non-peptide inducers of macrophage tumor necrosis factor-alpha production” (Bioorg Med Chem, 2008).
